This passage reports Change results from ChEMBL document CHEMBL1148398, “Design, synthesis, and biological evaluation of thio-containing compounds with serum HDL-cholesterol-elevating properties” (2004).

What all share (format): functional
The test system of test [1] is Rattus norvegicus. Put plainly: Percent change in triglycerides in hypercholesterolemic rats at a dose of 100 mg/kg/day for 8 days.
Test [2] deals with Cricetinae gen. sp. Put plainly: Percent change in low-density lipoprotein cholesterol following oral administration of compound in hypercholesterolemic hamsters at 100 mg/kg/day for 14 days. A digest of the protocol: (§1)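 Male Syrian Golden hamsters pre-fed chow plus 0.25% cholesterol for 2 weeks and kept on it. Dosed 100 mg/kg/day by oral gavage in 2% Tween 80/saline for 14 days. Serum total cholesterol and glycerol-blanked triglycerides read enzymatically; lipoproteins separated by FPLC with cholesterol measured in each fraction. % change versus vehicle controls; six per group, p < 0.05.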

For test [3], the system named is Rattus norvegicus. Put plainly: Percent change in total plasma cholesterol following oral administration of compound in normal chow-fed rats at 100 mg/kg/day for 4 days. An outline of the steps:
(§2)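 Chow-fed male Sprague–Dawley CD rats, 60–80 g, gavaged 100 mg/kg/day for 4 days in 1.3% Tween 80/0.25% CMC. Fasted overnight, bled 24 h after the last dose. Total cholesterol and glycerol-blanked triglycerides read enzymatically; lipoproteins by FPLC with cholesterol per fraction. % change versus control; six per group, p < 0.05.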

Test [4] has as its system Cricetinae gen. sp. As to the kind of experiment: Percent change in very low-density lipoprotein cholesterol following oral administration of compound in hypercholesterolemic hamsters at 100 mg/kg/day for 14 days. An outline of the steps:
as §1

For test [5], the system named is Rattus norvegicus. Put plainly: Percent change in very low-density lipoprotein cholesterol following oral administration of compound in normal chow-fed rats at 100 mg/kg/day for 4 days. An outline of the steps:
as §2

The test system of test [6] is Rattus norvegicus. As to the kind of experiment: Percent change in total plasma cholesterol in hypercholesterolemic rats dosed at 100 mg/kg/day for 8 days.
Test [7] relates to Rattus norvegicus. Put plainly: Percent change in high-density lipoprotein cholesterol following oral administration of compound in normal chow-fed rats at 100 mg/kg/day for 4 days. An outline of the steps: as §2
For test [8], the system named is Rattus norvegicus. As to the kind of experiment: Percent change in triglycerides following oral administration of compound in normal chow-fed rats at 100 mg/kg/day for 4 days. A digest of the protocol: as §2
The subject of test [9] is Rattus norvegicus. As to the kind of experiment: Percent change in low-density lipoprotein cholesterol following oral administration of compound in normal chow-fed rats at 100 mg/kg/day for 4 days. An outline of the steps: as §2
The test system of test [10] is Cricetinae gen. sp. Put plainly: Percent change in total plasma cholesterol following oral administration of compound in hypercholesterolemic hamsters at 100 mg/kg/day for 14 days. An outline of the steps: as §1
Test [11] has as its system Rattus norvegicus. As to the kind of experiment: Percent change in high-density lipoprotein cholesterol in hypercholesterolemic rats dosed at 100 mg/kg/day for 8 days.
In test [12] the test system is Cricetinae gen. sp. Put plainly: Percent change in triglycerides following oral administration of compound in hypercholesterolemic hamsters at 100 mg/kg/day for 14 days. A digest of the protocol: as §1
Test [13] concerns Cricetinae gen. sp. Put plainly: Percent change in high-density lipoprotein cholesterol following oral administration of compound in hypercholesterolemic hamsters at 100 mg/kg/day for 14 days. A digest of the protocol:
as §1

As to `COc1ccc(Cl)cc1N1C(=O)CON(C)C1=S`, the Change is reported as 7% in test [1]; -20.2% in test [2]; 67.7% in [3]; -32.6% in [4]; 25% in test [5]; 44% in [6]. The Change in test [7] was 71.3%; in test [8] it was -7.4%; in test [9], 8.6%; in [10] it was -7.9%; in test [11], 78%; in test [12], -26.5%. Moreover, the Change in [13] came to 23.5%.

As to `Cc1cccc(Cl)c1N1C(=O)CON(C)C1=S`, the Change in test [1] was -30%; in test [2] it was -22.4%; in test [3], 40.4%; in [4], 5.2%; in [5] it was 80.8%; in test [6], -2.7%. Also, the Change in test [7] is 52.8%; in [8], -61.5%; in test [9], 11.7%; in test [10], -21.4%; in [11] it was 100%; in [12] it was 38.6%. The Change in [13] is given as -28.1%.

With `CCN1CC(=O)N(c2ccc(C)cc2C)C1=S`, the Change in test [1] is -34%; in [2], -11.6%; in test [3], 55.5%; in test [4] it was 14.5%; in test [5] it was 15.6%; in test [6] it was 25%. The Change in test [7] is 61.2%; in [8], -35.4%; in test [9], 8.3%; in test [10], 10.7%; in [11], 83%; in [12], 9.6%. The Change in [13] came out at 33.3%.

For the compound `CCN1CC(=O)N(c2ccccc2C(C)C)C1=S`, the Change in test [1] is listed as 10%; in test [2], -41%; in test [3], 111.4%; in test [4] it was -4.5%; in test [5], 73.7%; in test [6], 71%. In addition, the Change in test [7] is 90.6%; in test [8], -27.5%; in test [9], 24.6%; in [10], -5.9%; in test [11] it was 201%; in test [12] it was -10.1%. In addition, the Change in test [13] is on record as 19.5%.

`CCN1CC(=O)N(c2cccc(Cl)c2Cl)C1=S`: the Change was -23% in [1]; -8.1% in test [2]; 89.6% in test [3]; -5.9% in test [4]; 57.9% in test [5]; 11% in test [6]. The Change is 85.3% in test [7]; 18.3% in test [8]; 20.4% in test [9]; -8% in test [10]; 98% in test [11]; -12.3% in test [12]. Also, in test [13], the Change is on record as 0%.

With `Cc1ccc(C)c(N2C(=O)CON(C)C2=S)c1`, the Change in [1] is 26%; in test [2], -40.1%; in test [3] it was 75.2%; in test [4], -25.5%; in [5], 61.5%; in test [6], 28%. The Change is recorded as 87.2% in test [7]; -31.6% in test [8]; 9.1% in [9]; -13.8% in test [10]; 72% in [11]; -23.8% in test [12]. Further, in [13], the Change came to 48.3%.

On to `CCN1C(=S)N(c2cc(Cl)ccc2C)C(=O)C1OC` (stereo not drawn), for which the Change in test [1] was -33%; in test [2] it was -19%; in test [3], 102.3%; in [4], -35.8%; in [5] it was 83.6%; in test [6], 6%. In addition, the Change in test [7] was 91.6%; in [8], -10.6%; in [9] it was 11.9%; in [10], 3.8%; in test [11], 140%; in [12], -36.4%. For the same compound, the Change in test [13] was found to be 57.4%.

Turning to `CCN1CCC(=O)N(c2ccc(Cl)cc2C)C1=S`, the Change in [1] is given as -16%; in test [2], -26.8%; in [3], 80.7%; in [4] it was 6.3%; in [5], -15%; in test [6], 40%. The Change is given as 75.5% in test [7]; -53.1% in [8]; 38.9% in test [9]; 2% in test [10]; 126% in test [11]; -30.7% in test [12]. The Change in test [13] is recorded as 47.8%.

As for `CCN1CCC(=O)N(c2c(C)cccc2C)C1=S`, the Change is given as -12% in test [1]; 24% in [2]; 70.4% in test [3]; 22.7% in test [4]; -5.2% in test [5]; 11% in [6]. Besides, the Change in [7] is 97.4%; in [8], -11.4%; in test [9] it was 0%; in test [10], -3%; in test [11], 184%; in [12], 8.6%. For the same compound, the Change in test [13] worked out at 0.7%.

Take `CCN1CC(=O)N(c2c(C)cccc2Cl)C1=S`: the Change in [1] is reported as -20%; in test [2], -39.1%; in test [3], 79.8%; in test [4], -74.4%; in [5], 41.4%; in [6] it was -34%. Moreover, the Change in test [7] was 62.9%; in [8], -57.1%; in test [9], -35%; in test [10], -32.2%; in [11], 222%; in test [12] it was -77.1%. The Change in test [13] is given as 13.8%.

Take `Cc1cccc(C)c1N1C(=O)CN(C(C)C)C1=S`: the Change in [1] was -43%; in test [2], 17.2%; in [3] it was 56.1%; in [4], 8.9%; in test [5], -10.5%; in test [6] it was -25%. The Change in test [7] is on record as 71.2%; in test [8], -42.9%; in [9], -5.8%; in [10], -3.1%; in [11], 146%; in [12], -7.3%. Also, the Change in [13] is reported as 1.7%.
